Experimental data taken from ChEMBL document CHEMBL4400513, “Aurone derivatives as promising antibacterial agents against resistant Gram-positive pathogens” (Eur J Med Chem, 2019).
In brackets after ≈: the same amount, converted by molar mass. Activity calls are given as the source filed them. The rule behind the calls is not given here.

Tests used:
Pseudomonas aeruginosa = test: Antimicrobial activity against Pseudomonas aeruginosa after 18 to 24 hrs in aerobic condition by two-fold serial dilutions method; format: functional
Method in brief: (§1)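 Colonies grown overnight (~16 h) in Mueller-Hinton broth at 37 °C, 200 rpm, diluted 1/100 and grown to log phase (OD600 ~0.6), then diluted to ~10^5 bacteria/mL. Exposed to 0 to 500 µM in 1:2 series (0.2% DMSO final control), aerobic, 37 °C, 18–24 h. OD600 read; MIC = lowest concentration without visible growth; n = 3.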

Clostridium botulinum [1] = test: Antimicrobial activity against Clostridium botulinum after 18 to 24 hrs in anaerobic condition by two-fold serial dilutions method; format: functional
Clostridioides difficile = test: Antimicrobial activity against Clostridium difficile after 18 to 24 hrs in anaerobic condition by two-fold serial dilutions method; format: functional
Method in brief: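 Precultures in BHI broth at 37 °C in an anaerobic cabinet, grown to log phase (OD600 ~0.6), then seeded at ~10^5 bacteria/mL. Two-fold dilutions from 0 to 500 µM, 0.2% DMSO final as control. Plates incubated anaerobically at 37 °C for 18–24 h, OD600 read; MIC = lowest concentration giving no visible growth; independent triplicate.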

Clostridium perfringens = test: Antimicrobial activity against Clostridium perfringens after 24 to 72 hrs in anaerobic condition by two-fold serial dilutions method; format: functional
Method in brief: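 C. perfringens grown in BHI at 37 °C anaerobically and brought to log phase (OD600 ~0.6). About 10^5 bacteria/mL with two-fold serial dilutions 0–500 µM, DMSO 0.2% final as control. Incubated 24 h at 37 °C in anaerobic cabinet; OD600 read; MIC = lowest concentration with no visible growth. Independent triplicate.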

Citrobacter farmeri = test: Antimicrobial activity against Citrobacter farmeri after 18 to 24 hrs in aerobic condition by two-fold serial dilutions method; format: functional; method in brief: as §1
Citrobacter rodentium [2] = test: Antimicrobial activity against Citrobacter rodentium after 18 to 24 hrs in aerobic condition by two-fold serial dilutions method; format: functional; method in brief: as §1
Escherichia coli [3] = test: Antimicrobial activity against Escherichia coli after 18 to 24 hrs in aerobic condition by two-fold serial dilutions method; format: functional; method in brief: as §1
Escherichia coli [4] = test: Antimicrobial activity against Escherichia coli […] K88 after 18 to 24 hrs in aerobic condition by two-fold serial dilutions method; format: functional
Method in brief: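 Strains grown on LB at 37 °C aerobically, then in Mueller-Hinton broth overnight at 200 rpm and brought to log phase (OD600 ~0.6). About 10^5 bacteria/mL exposed to two-fold serial dilutions 0–500 µM, DMSO 0.2% final as control. Aerobic incubation at 37 °C for 18–24 h; OD600 read; MIC = lowest concentration inhibiting visible growth. n = 3.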

Klebsiella pneumoniae = test: Antimicrobial activity against Klebsiella pneumoniae after 18 to 24 hrs in aerobic condition by two-fold serial dilutions method; format: functional; method in brief: as §1
Klebsiella variicola = test: Antimicrobial activity against Klebsiella variicola after 18 to 24 hrs in aerobic condition by two-fold serial dilutions method; format: functional; method in brief: as §1
Salmonella enterica = test: Antimicrobial activity against Salmonella enterica after 18 to 24 hrs in aerobic condition by two-fold serial dilutions method; format: functional; method in brief: as §1
Shigella flexneri [5] = test: Antimicrobial activity against Shigella flexneri after 18 to 24 hrs in aerobic condition by two-fold serial dilutions method; format: functional; method in brief: as §1
Vibrio alginolyticus = test: Antimicrobial activity against Vibrio alginolyticus after 18 to 24 hrs in aerobic condition by two-fold serial dilutions method; format: functional; method in brief: as §1
Vibrio diabolicus [6] = test: Antimicrobial activity against Vibrio diabolicus after 18 to 24 hrs in aerobic condition by two-fold serial dilutions method; format: functional; method in brief: as §1
[7] = system: Mycolicibacterium smegmatis; test: Antimicrobial activity against Mycobacterium smegmatis after 18 to 24 hrs in anaerobic condition by two-fold serial dilutions method; format: functional
Fusarium oxysporum [8] = test: Antifungal activity against Fusarium oxysporum after 2 to 5 days by two-fold serial dilutions method; format: functional
Method in brief: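 Broth two-fold serial dilution MIC, 0 to 500 µM (1:2 steps), from 200 mM DMSO stocks; 0.2% DMSO final as vehicle control. Inoculum about 10^5 cells/mL. Strains maintained on potato dextrose agar and in RPMI medium. Plates held at room temperature for 2 to 5 days, OD600 read; MIC = lowest concentration preventing visible growth; independent triplicate.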

Staphylococcus aureus = test: Bactericidal activity against methicillin-resistant Staphylococcus aureus in aerobic condition; format: functional, organism-based
Bacillus subtilis = test: Bactericidal activity against Nisin-resistant Bacillus subtilis in aerobic condition; format: functional, organism-based
Clostridium botulinum [9] = test: Bactericidal activity against Clostridium botulinum in anaerobic condition; format: functional, organism-based
Lactococcus lactis = test: Bactericidal activity against Lactococcus lactis in aerobic condition; format: functional, organism-based
Method in brief: (§2)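 From the MIC plates, 10 µL from each well without growth was streaked onto agar suited to the organism and incubated under that organism's growth conditions. Colonies were then counted; MBC = lowest concentration allowing ≤1 colony, i.e. killing 99.9% of bacteria.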

Cutibacterium acnes = test: Bactericidal activity against Propionibacterium acnes in aerobic condition; format: functional, organism-based; method in brief: as §2
[10] = system: Bacteroides thetaiotaomicron; test: Bactericidal activity against Bacteroides thetaiotaomicron in anaerobic condition; format: functional, organism-based; method in brief: as §2
Citrobacter rodentium [11] = test: Bactericidal activity against Citrobacter rodentium in aerobic condition; format: functional, organism-based; method in brief: as §2
Escherichia coli [12] = test: Bactericidal activity against Escherichia coli in aerobic condition; format: functional, organism-based; method in brief: as §2
Escherichia coli [13] = test: Bactericidal activity against Escherichia coli MRS in aerobic condition; format: functional, organism-based; method in brief: as §2
Shigella flexneri [14] = test: Bactericidal activity against Shigella flexneri in aerobic condition; format: functional, organism-based
Method in brief: (§3)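 MH broth; log-phase bacteria (OD600 ~0.6) diluted to ~10^5 bacteria/mL and exposed to two-fold serial dilutions (0–500 µM; 0.2% DMSO final as vehicle control) at 37 °C, aerobic, 18–24 h. MIC is the lowest concentration preventing visible growth (OD600). MBC is found by streaking 10 µL from no-growth wells onto agar; the MBC is the concentration where ≤1 colony grew. n = 3.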

Vibrio diabolicus [15] = test: Bactericidal activity against Vibrio diabolicus in aerobic condition; format: functional, organism-based; method in brief: as §3
[16] = system: Mycolicibacterium smegmatis; test: Bactericidal activity against Mycobacterium smegmatis in anaerobic condition; format: functional, organism-based; method in brief: as §2
Candida albicans = test: Fungicidal activity against Candida albicans; format: functional, organism-based
Method in brief: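 C. albicans in RPMI buffered with 0.165 M MOPS (pH 7.0). Two-fold serial dilutions from 0 to 500 µM, 0.2% DMSO final. Plates incubated at 35 °C for 24 h; OD600 read, MIC taken as the lowest concentration with no visible growth. Fungicidal concentration defined by ≤1 colony after streaking 10 µL of no-growth wells on agar. n = 3.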

Fusarium graminearum = test: Fungicidal activity against Fusarium graminearum; format: functional, organism-based
Fusarium oxysporum [17] = test: Fungicidal activity against Fusarium oxysporum; format: functional, organism-based
Method in brief: (§4)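 Filamentous fungi grown on potato dextrose agar and tested in RPMI medium with two-fold serial dilutions (0–500 µM, 0.2% DMSO final). Plates held at room temperature for 2 to 5 days, then OD600 read; MIC taken as the lowest concentration with no visible growth. The fungicidal endpoint is ≤1 colony after streaking 10 µL of no-growth wells on agar. n = 3.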

Penicillium verrucosum = test: Fungicidal activity against Penicillium verrucosum; format: functional, organism-based; method in brief: as §4

Row | Compound | MIC (Pseudomonas aeruginosa) [µM] | MIC (Clostridium botulinum [1]) [µM] | MIC (Clostridioides difficile) [µM] | MIC (Clostridium perfringens) [µM] | MIC (Citrobacter farmeri) [µM] | MIC (Citrobacter rodentium [2]) [µM] | MIC (Escherichia coli [3]) [µM] | MIC (Escherichia coli [4]) [µM] | MIC (Klebsiella pneumoniae) [µM] | MIC (Klebsiella variicola) [µM] | MIC (Salmonella enterica) [µM] | MIC (Shigella flexneri [5]) [µM] | MIC (Vibrio alginolyticus) [µM] | MIC (Vibrio diabolicus [6]) [µM] | MIC [7] [µM] | MIC (Fusarium oxysporum [8]) [µM] | Activity (Staphylococcus aureus) | Activity (Bacillus subtilis) | Activity (Clostridium botulinum [9]) | Activity (Lactococcus lactis) | other results
1 | O=C1/C(=C/c2ccc(F)cc2)Oc2cc(O)cc(O)c21 | > 500 | 500 (≈ 136 µg/mL) | 62.5 (≈ 17 µg/mL) | 31.2 to 62.5 (≈ 8.51 to 17 µg/mL) | > 500 | > 500 | > 500 | > 500 | > 500 | > 500 | > 500 | > 500 | 125 (≈ 34 µg/mL) | > 500 | > 500 | > 500 | Active | Active | Active | Active | Activity (Cutibacterium acnes): Active; Activity [10]: Active; Activity (Citrobacter rodentium [11]): Active; Activity (Escherichia coli [12]): Active; Activity (Escherichia coli [13]): Active; Activity (Shigella flexneri [14]): Active; Activity (Vibrio diabolicus [15]): Active; Activity [16]: Active; Activity (Candida albicans): Active; Activity (Fusarium graminearum): Active; Activity (Fusarium oxysporum [17]): Active; Activity (Penicillium verrucosum): Active
2 | O=C1/C(=C/c2ccccc2)Oc2cc(O)cc(O)c21 | > 500 | 500 (≈ 127 µg/mL) | 62.5 (≈ 15.9 µg/mL) | 7.8 (≈ 1.98 µg/mL) | > 500 | > 500 | > 500 | > 500 | > 500 | > 500 | > 500 | > 500 | 31.2 (≈ 7.95 µg/mL) | > 500 | > 500 | > 500 | Active | Active | Active | Active | Activity (Cutibacterium acnes): Active; Activity [10]: Active; Activity (Citrobacter rodentium [11]): Active; Activity (Escherichia coli [12]): Active; Activity (Escherichia coli [13]): Active; Activity (Shigella flexneri [14]): Active; Activity (Vibrio diabolicus [15]): Active; Activity [16]: Active; Activity (Candida albicans): Active; Activity (Fusarium graminearum): Active; Activity (Fusarium oxysporum [17]): Active; Activity (Penicillium verrucosum): Active
3 | COc1cc(/C=C2\Oc3cc(O)cc(O)c3C2=O)ccc1OCc1ccccc1 | > 500 | 62.5 (≈ 24.4 µg/mL) | 31.2 (≈ 12.2 µg/mL) | 31.2 to 62.5 (≈ 12.2 to 24.4 µg/mL) | > 500 | > 500 | > 500 | > 500 | > 500 | > 500 | > 500 | > 500 | 3.9 (≈ 1.52 µg/mL) | > 500 | > 500 | > 500 | Active | Active | Active | Active | Activity (Cutibacterium acnes): Active; Activity [10]: Active; Activity (Citrobacter rodentium [11]): Active; Activity (Escherichia coli [12]): Active; Activity (Escherichia coli [13]): Active; Activity (Shigella flexneri [14]): Active; Activity (Vibrio diabolicus [15]): Active; Activity [16]: Active; Activity (Candida albicans): Active; Activity (Fusarium graminearum): Active; Activity (Fusarium oxysporum [17]): Active; Activity (Penicillium verrucosum): Active
